Data set [1] is described as follows: Drug homolysis in DMSO/TsOH assessed as activation energy in presence of alkyl radical scavenger TEMPOR by 31P[1H]-NMR analysis.
Data set [2] concerns U-251. The data set is described as follows: Cytotoxicity against human U251MG cells assessed as reduction in cell survival at IC50 measured after 72 hrs in presence of alkyl radical scavenger troxerutin by MTT assay. It counts as functional, cell-based. The procedure, abridged:
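U251-MG cells in EMEM (10% FBS, Pen Strep, […]) were exposed for 72 h to alkoxyamine together with an equal concentration of the alkyl radical scavenger troxerutin. Survival was read by MTT (0.5 mg/mL, 1 h, OD 550 nm) as % of control, and compared with alkoxyamine alone. At least triplicate.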

The test system of data set [3] is U-251. The data set is described as follows: Cytotoxicity against human U251MG cells assessed as reduction in cell survival measured after 72 hrs by MTT assay. The format is functional, cell-based. The procedure, abridged:
(§1)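 MTT viability on 2D cultures, U87-MG in DMEM and U251-MG in EMEM with […], both with 10% FBS and Pen Strep. 5000 cells seeded, then 72 h exposure to 500, 250, 100, 50, 25, 10 and 5 μM (DMSO at most […]). MTT 0.5 mg/mL for 1 h, formazan in DMSO read at 550 nm. Survival as % of control. IC50 determined graphically. At least triplicate.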
(Formazan colour is commonly taken as a measure of viable cells.)

Data set [4] in a line: Drug homolysis in DMSO/TsOH assessed as rate constant by measuring nitroxide level in presence of alkyl radical scavenger TEMPOR by 31P[1H]-NMR analysis.
Data set [5] is described as follows: Drug homolysis in DMSO assessed as activation energy in presence of alkyl radical scavenger TEMPOR by 31P[1H]-NMR analysis.
The nature of data set [6]: Drug homolysis in DMSO assessed as rate constant by measuring nitroxide level in presence of alkyl radical scavenger TEMPOR by 31P[1H]-NMR analysis.
The next data set concerns U-87 MG. The data set is described as follows: Cytotoxicity against human U87MG cells assessed as reduction in cell survival measured after 72 hrs by MTT assay. As to conditions: for Activity: U-87MG ATCC. The format is functional, cell-based. The procedure, abridged:
as §1

Data set [7] is described as follows: Dissociation constant, pKa of the compound in 1:1 v/v D2O/CD3OD by 1H-NMR spectrometric method. The format is physicochemical. A digest of the protocol:
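Samples in D2O/CD3OD (1:1 v/v) were adjusted with DCl/NaOD to a series of pH* values, read on a meter calibrated with non-deuterated standards, and 1H-NMR was recorded at 400 MHz. Imidazole proton chemical shifts were plotted against pH* and fitted sigmoidally. The pKa* was converted by pH = 0.929 pH* + 0.42.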

Data set [8] is described as follows: Half life in H2O/MeOH buffered with Na2CO3/NaHCO3 at pH 10.3 in presence of alkyl radical scavenger TEMPOR by 31P[1H]-NMR analysis. It counts as physicochemical. As to conditions: for half-life: H2O/MeOH buffered with Na2CO3/NaHCO3, pH 10.3; for t1/2: buffer, pH 10.3.
A short description of data set [9]: Stability in H2O/MeOH buffered with HEPES/NaCl at pH 7.4 assessed as temperature. The format is physicochemical. As to conditions: buffer.
Data set [10] in a line: Half life in H2O/MeOH buffered with HEPES/NaCl at pH 7.4 in presence of alkyl radical scavenger TEMPOR by 31P[1H]-NMR analysis. The format is physicochemical. As to conditions: for half-life: H2O/MeOH buffered with HEPES/NaCl; for t1/2: buffer.
Data set [11] in a line: Stability in H2O/MeOH buffered with HCl/KCl at pH 2.2 assessed as temperature. The format is physicochemical. As to conditions: buffer.
Data set [12] can be described thus: Half life in H2O/MeOH buffered with HCl/KCl at pH 2.2 in presence of alkyl radical scavenger TEMPOR by 31P[1H]-NMR analysis. The format is physicochemical. The conditions noted are these: for half-life: H2O/MeOH buffered with HCl/KCl; for t1/2: buffer.
Data set [13] can be described thus: Stability in H2O/MeOH buffered with Na2CO3/NaHCO3 at pH 10.3 assessed as temperature. It counts as physicochemical. The conditions noted are these: buffer.
Data set [14] is described as follows: n-octanol/phosphate buffered saline partition coefficient, log D of the compound at pH 7.4 by shake-flask method. It counts as physicochemical. The procedure, abridged:
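Shake-flask partition between pre-saturated n-octanol and PBS at pH 7.4. The aqueous phase was quantified by RP-HPLC on a 4.6 × 50 mm column, eluting with CH3CN/H2O (each with 0.1% TFA) from 10:90 to 100:0 over 10 min.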

Data set [15] is described as follows: Drug homolysis in H2O/MeOH buffered with HEPES/NaCl at pH 7.4 assessed as rate constant by measuring nitroxide level in presence of alkyl radical scavenger TEMPOR by 31P[1H]-NMR analysis.
Data set [16] is described as follows: Drug homolysis in H2O/MeOH buffered with HEPES/NaCl at pH 7.4 assessed as activation energy in presence of alkyl radical scavenger TEMPOR by 31P[1H]-NMR analysis.
The nature of data set [17]: Stability in DMSO assessed as temperature. The format is physicochemical.
A short description of data set [18]: Stability in DMSO/TsOH assessed as temperature. The format is physicochemical.
Setting [19] is: 1:1 v/v D2O/CD3OD, read-out: pKa.
[20] abbreviates: n-octanol/phosphate buffered saline, read-out: logD.

Activity calls are given as the source filed them.

Turning to `CCOP(=O)(OCC)C(N(OC(C)n1ccnc1)C(C)(C)C)C(C)(C)C` (stereo in doubt; form 2), the Ea in [1] stood at 33.7 kcal/mol; in data set [5] it was 34.6 kcal/mol. Also, the result with U-251 [2] was Active. Moreover, the Activity entry in the data set on U-251 [3] and in the data set with U-87 MG was “Dose-dependent effect” each time. Besides, the Kdiss is 2.45 ×10⁻³ /s in [4] and 8.02 ×10⁻⁴ /s in data set [6].
As for `CCOP(=O)(OCC)C(N(OC(C)n1ccnc1)C(C)(C)C)C(C)(C)C` (stereo in doubt; form 1) [listing 1 of 2 here], the Ea in data set [1] came out at 34.1 kcal/mol; in data set [5] it was 35.6 kcal/mol. For the same compound, the outcome in the data set with U-251 [2] was Active. Besides, the Activity entry with U-251 [3] and in the data set with U-87 MG was “Dose-dependent effect” each time. The Kdiss in [4] stood at 1.44 ×10⁻³ /s; in [6], 2.69 ×10⁻⁴ /s.
What is called pKa is the pH at which an ionisable group is half protonated. In general, half-life refers to the time needed for the level to fall by half in the phase considered. As a reminder, the logD is the decadic logarithm of the distribution of all forms, ionised or not, between an organic phase and buffer at a given pH. One may read the IC50 as the concentration that inhibits the measured activity by half. As to `CCOP(=O)(OCC)C(N(OC(C)c1c[nH]cn1)C(C)(C)C)C(C)(C)C` (stereo in doubt; form 1), the pKa in data set [7] (setting [19]) turned out to be 6.11. The results for the half-life in data set [8], in data set [10] and in data set [12] were 408 h, 288 h and 103 h, respectively. Besides, the T in [9], in [11] and in data set [13] was 80 °C each time. In data set [14] (setting [20]), the logD was 3.7. Moreover, in the data set on U-87 MG, the half-inhibitory concentration (IC50) was in the range of 25 to 380 µM.
For the compound `CCOP(=O)(OCC)C(N(OC(C)n1cc[n+](C)c1)C(C)(C)C)C(C)(C)C` (stereo in doubt; form 1), in data set [15], the Kdiss was 2.84 ×10⁻⁵ /s. Also, in the data set with U-251 [2], the result was Active. Further, the Activity entry in the data set with U-251 [3] and with U-87 MG was “Dose-dependent effect” in each case. The Ea in data set [16] stood at 32.3 kcal/mol.
On to `CCOP(=O)(OCC)C(N(OC(C)c1c[nH]cn1)C(C)(C)C)C(C)(C)C` (stereo in doubt; form 2), for which the pKa in data set [7] stood at 6.13. For the same compound, the t1/2 in data set [8] turned out to be 456 h; in [10] it was 312 h; in [12] it was 190 h. Also, the IC50 in the data set with U-251 [3] (U-251, 72 h) amounted to 20 µM. The T in data set [13] is 70 °C. This compound also returned a logD in data set [14] (octanol/water) of 4.
For `CCOP(=O)(OCC)C(N(OC(C)c1cn(C)cn1)C(C)(C)C)C(C)(C)C` (stereo in doubt; form 1), the pKa in data set [7] (setting [19]) is 6.76. The half-life in data set [8] is 1560 h; in data set [10] it was 792 h. The T in data set [9], in data set [11] and in data set [13] was 80 °C in each case. In data set [12], the t1/2 was determined as 65 h. Further, the logD in data set [14] (setting [20]) was 3.5. Besides, the IC50 with U-87 MG was in the range of 25 to 380 µM.
Regarding `CCOP(=O)(OCC)C(N(OC(C)c1nccn1C)C(C)(C)C)C(C)(C)C` (stereo in doubt; form 1), in data set [7] (setting [19]), the pKa came to 6.28. For the same compound, the results for the t1/2 in data set [8] and in data set [10] were 130 h and 31 h, respectively. Also, the T is 70 °C in data set [9], 60 °C in [11] and 80 °C in data set [13]. Moreover, in [12], the half-life came to 2.4 h. Further, the logD in data set [14] (setting [20]) turned out to be 3.4. In addition, the half-inhibitory concentration (IC50) in the data set on U-87 MG is 25 to 380 µM.
Take `CCOP(=O)(OCC)C(N(OC(C)c1cn(C)cn1)C(C)(C)C)C(C)(C)C` (stereo in doubt; form 2): the pKa in [7] was found to be 6.56. Moreover, the t1/2 in data set [8] is 1680 h; in data set [10] it was 528 h; in [12], 170 h. The compound also showed a logD in [14] (octanol/water) of 3.8.
Taken in the same sequence, the figures for `CCOP(=O)(OCC)C(N(OC(C)c1nccn1C)C(C)(C)C)C(C)(C)C` (stereo in doubt; form 2) were 6.5, 39 h, 10 h, 1.98 h and 3.7.
On to `CCOP(=O)(OCC)C(N(OC(C)c1ncc[nH]1)C(C)(C)C)C(C)(C)C` (stereo in doubt; form 1), for which the pKa in [7] is listed as 6.04. Besides, the t1/2 in [8] was 312 h; in [10], 81 h; in data set [12], 5 h. In [14] (octanol/water), this compound gave a log distribution coefficient (logD) of 4.1.
For the compound `CCOP(=O)(OCC)C(N(OC(C)n1cc[n+](C)c1)C(C)(C)C)C(C)(C)C` (stereo in doubt; form 2), the Kdiss in data set [15] is 2.84 ×10⁻⁵ /s. Besides, in the data set on U-251 [2], the result was Active. Besides, the Activity result with U-251 [3] and with U-87 MG was “Dose-dependent effect” each time. The Ea in data set [16] came out at 32.3 kcal/mol.
For `CCOP(=O)(OCC)C(N(OC(C)c1ncc[nH]1)C(C)(C)C)C(C)(C)C` (stereo in doubt; form 2), the pKa in [7] (setting [19]) amounted to 6.09. The half-life in data set [8] was 240 h; in [10] it was 60 h; in [12], 4 h. Further, the T was found to be 70 °C in [9], 60 °C in data set [11] and 80 °C in data set [13]. The logD in [14] (setting [20]) was 3.6. In addition, the IC50 with U-87 MG was in the range of 25 to 380 µM.
Take `CCOP(=O)(OCC)C(N(OC(C)n1ccnc1)C(C)(C)C)C(C)(C)C` (stereo in doubt; form 1) [listing 2 of 2 here]: in data set [7] (setting [19]), the pKa stood at 5.62. In addition, the T in data set [17] and in data set [18] was 160 °C in each case. Besides, in data set [14] (setting [20]), the logD was determined as 3.4. Also, the IC50 in the data set on U-87 MG lay within 25 to 380 µM.

For the origin of these results see ChEMBL document CHEMBL4339209, “Chemical modifications of imidazole-containing alkoxyamines increase C-ON bond homolysis rate: Effects on their cytotoxic properties in glioblastoma cells” (Bioorg Med Chem, 2019).
